Laboratory results as given in ChEMBL document CHEMBL1155468, “Syntheses and evaluation of anticonvulsant profile and teratogenicity of novel amide derivatives of branched aliphatic carboxylic acids with 4-aminobenzensulfonamide” (J Med Chem, 2010).
Active and inactive are the calls of the source. No cut-off for these calls is given here.

Tests used:
[1] = tested on: Mus musculus; assay: Neurotoxicity in CF1 albino mouse assessed as motor impairment at 100 mg/kg, ip after 0.5 hrs; assay type: toxicity, organism-based; set-up: dose 100 mg/kg, route intraperitoneal; conditions: in vivo
[2] = tested on: Mus musculus; assay: Teratogenic effect in SWV mouse assessed as fetuses with neural tube deffects at 148 mg/kg, ip administered on morning of day 8 of gestation; assay type: toxicity, organism-based; set-up: dose 148 mg/kg, route intraperitoneal; conditions: in vivo
In short: (§1)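 Two-month-old nulligravid SWV females were mated overnight and checked for vaginal plugs the next morning; gestation onset was set at 10 p.m. the previous night. On gestation day 8.5, each dam received a single ip injection (0.55-2.7 mmol/kg range) or vehicle (25% aqueous Cremophor EL) at 10 μL/g body weight. Litters were scored for implants, resorptions, live and dead fetuses, and fetuses with neural tube defects.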

[3] = tested on: Mus musculus; assay: Anticonvulsant activity in CF1 albino mouse assessed as inhibition of maximal electroshock-induced seizures at 30 mg/kg, ip after 0.5 hrs; assay type: functional, organism-based; set-up: dose 30 mg/kg
In short: (§2)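 Test compounds suspended in 0.5% methylcellulose and given ip to adult male CF no. 1 albino mice (18-25 g) at 0.01 mL/g body weight before maximal electroshock challenge.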

[4] = tested on: Rattus norvegicus; assay: Anticonvulsant activity in po dosed rat assessed as inhibition of maximal electroshock-induced seizures
[5] = tested on: Mus musculus; assay: Anticonvulsant activity in CF1 albino mouse assessed as inhibition of maximal electroshock-induced seizures at 30 mg/kg, ip after 4 hrs; assay type: functional, organism-based; set-up: dose 30 mg/kg; in short: as §2
[6] = tested on: Mus musculus; assay: Anticonvulsant activity in CF1 albino mouse assessed as inhibition of subcutaneous pentylenetetrazole-induced seizures at 100 mg/kg, ip after 4 hrs; assay type: functional, organism-based; set-up: dose 100 mg/kg
In short: (§3)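 Adult male CF no. 1 albino mice (18-25 g) dosed ip with compound suspended in 0.5% methylcellulose (0.01 mL/g). Convulsant: pentylenetetrazol dissolved in 0.9% saline as a 0.85% solution for mice, given subcutaneously.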

[7] = organism: Rattus norvegicus; assay: Protective index, ratio of TD50 for rat to ED50 for maximal electroshock-induced rat seizure model
[8] = tested on: Mus musculus; assay: Teratogenic effect in SWV mouse assessed as fetuses with neural tube deffects at 294 mg/kg, ip administered on morning of day 8 of gestation; assay type: toxicity, organism-based; set-up: dose 294 mg/kg, route intraperitoneal; conditions: in vivo; in short: as §1
[9] = tested on: Mus musculus; assay: Teratogenic effect in SWV mouse assessed as live fetuses at 294 mg/kg, ip administered on morning of day 8 of gestation; assay type: toxicity, organism-based; set-up: dose 294 mg/kg, route intraperitoneal; conditions: in vivo; in short: as §1
[10] = tested on: Mus musculus; assay: Neurotoxicity in CF1 albino mouse assessed as motor impairment at 300 mg/kg, ip after 4 hrs; assay type: toxicity, organism-based; set-up: dose 300 mg/kg, route intraperitoneal; conditions: in vivo
[11] = tested on: Mus musculus; assay: Anticonvulsant activity in CF1 albino mouse assessed as inhibition of maximal electroshock-induced seizures at 300 mg/kg, ip after 4 hrs; assay type: functional, organism-based; set-up: dose 300 mg/kg; in short: as §2
[12] = tested on: Rattus norvegicus; assay: Anticonvulsant activity in Sprague-Dawley rat assessed as inhibition of maximal electroshock-induced seizures at 30 mg/kg, po after 4 hrs
[13] = tested on: Mus musculus; assay: Anticonvulsant activity in CF1 albino mouse assessed as inhibition of subcutaneous pentylenetetrazole-induced seizures at 300 mg/kg, ip after 4 hrs; assay type: functional, organism-based; set-up: dose 300 mg/kg; in short: as §3
[14] = tested on: Mus musculus; assay: Anticonvulsant activity in CF1 albino mouse assessed as inhibition of subcutaneous pentylenetetrazole-induced seizures at 100 mg/kg, ip after 0.5 hrs; assay type: functional, organism-based; set-up: dose 100 mg/kg; in short: as §3
[15] = tested on: Mus musculus; assay: Neurotoxicity in CF1 albino mouse assessed as motor impairment at 100 mg/kg, ip after 4 hrs; assay type: toxicity, organism-based; set-up: dose 100 mg/kg, route intraperitoneal; conditions: in vivo
[16] = tested on: Mus musculus; assay: Teratogenic effect in SWV mouse assessed as resorptions at 729 mg/kg, ip administered on morning of day 8 of gestation; assay type: toxicity, organism-based; set-up: dose 729 mg/kg, route intraperitoneal; conditions: in vivo
In short: (§4)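 SWV inbred mice: two-month-old nulligravid females mated overnight with males and checked for vaginal plugs next morning; gestation onset taken as 10 p.m. the previous night. On gestation day 8.5 each dam got one ip injection, 0.55–2.7 mmol/kg, in 25% aqueous Cremophor EL (vehicle controls dosed alike), 10 μL/g body weight. Litters and implants tallied; resorptions and live fetuses reported as counts with percentages.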

[17] = tested on: Mus musculus; assay: Anticonvulsant activity in CF1 albino mouse assessed as inhibition of subcutaneous pentylenetetrazole-induced seizures at 30 mg/kg, ip after 0.5 hrs; assay type: functional, organism-based; set-up: dose 30 mg/kg; in short: as §3
[18] = tested on: Mus musculus; assay: Teratogenic effect in SWV mouse assessed as live fetuses at 148 mg/kg, ip administered on morning of day 8 of gestation; assay type: toxicity, organism-based; set-up: dose 148 mg/kg, route intraperitoneal; conditions: in vivo; in short: as §1
[19] = tested on: Mus musculus; assay: Teratogenic effect in SWV mouse assessed as live fetuses at 486 mg/kg, ip administered on morning of day 8 of gestation; assay type: toxicity, organism-based; set-up: dose 486 mg/kg, route intraperitoneal; conditions: in vivo; in short: as §4
[20] = tested on: Mus musculus; assay: Teratogenic effect in SWV mouse assessed as live fetuses at 729 mg/kg, ip administered on morning of day 8 of gestation; assay type: toxicity, organism-based; set-up: dose 729 mg/kg, route intraperitoneal; conditions: in vivo; in short: as §4
[21] = tested on: Rattus norvegicus; assay: Neurotoxicity in Sprague-Dawley rat assessed as motor impairment at 30 mg/kg, po after 0.25 to 4 hrs; conditions: in vivo
[22] = tested on: Mus musculus; assay: Teratogenic effect in SWV mouse assessed as resorptions at 486 mg/kg, ip administered on morning of day 8 of gestation; assay type: toxicity, organism-based; set-up: dose 486 mg/kg, route intraperitoneal; conditions: in vivo; in short: as §4
[23] = tested on: Mus musculus; assay: Teratogenic effect in SWV mouse assessed as fetuses with neural tube deffects at 486 mg/kg, ip administered on morning of day 8 of gestation; assay type: toxicity, organism-based; set-up: dose 486 mg/kg, route intraperitoneal; conditions: in vivo; in short: as §1
[24] = tested on: Mus musculus; assay: Anticonvulsant activity in CF1 albino mouse assessed as inhibition of subcutaneous pentylenetetrazole-induced seizures at 300 mg/kg, ip after 0.5 hrs; assay type: functional, organism-based; set-up: dose 300 mg/kg; in short: as §3
[25] = tested on: Mus musculus; assay: Anticonvulsant activity in CF1 albino mouse assessed as inhibition of maximal electroshock-induced seizures at 100 mg/kg, ip after 4 hrs; assay type: functional, organism-based; set-up: dose 100 mg/kg; in short: as §2
[26] = tested on: Mus musculus; assay: Teratogenic effect in SWV mouse assessed as resorptions at 148 mg/kg, ip administered on morning of day 8 of gestation; assay type: toxicity, organism-based; set-up: dose 148 mg/kg, route intraperitoneal; conditions: in vivo; in short: as §4
[27] = tested on: Mus musculus; assay: Neurotoxicity in CF1 albino mouse assessed as motor impairment at 30 mg/kg, ip after 0.5 hrs; assay type: toxicity, organism-based; set-up: dose 30 mg/kg, route intraperitoneal; conditions: in vivo
[28] = tested on: Rattus norvegicus; assay: Anticonvulsant activity in Sprague-Dawley rat assessed as inhibition of maximal electroshock-induced seizures at 30 mg/kg, po after 2 hrs
[29] = tested on: Mus musculus; assay: Anticonvulsant activity in CF1 albino mouse assessed as inhibition of subcutaneous pentylenetetrazole-induced seizures at 30 mg/kg, ip after 4 hrs; assay type: functional, organism-based; set-up: dose 30 mg/kg; in short: as §3
[30] = tested on: Mus musculus; assay: Anticonvulsant activity in CF1 albino mouse assessed as inhibition of maximal electroshock-induced seizures at 100 mg/kg, ip after 0.5 hrs; assay type: functional, organism-based; set-up: dose 100 mg/kg; in short: as §2
[31] = tested on: Mus musculus; assay: Neurotoxicity in CF1 albino mouse assessed as motor impairment at 30 mg/kg, ip after 4 hrs; assay type: toxicity, organism-based; set-up: dose 30 mg/kg, route intraperitoneal; conditions: in vivo
[32] = tested on: Mus musculus; assay: Anticonvulsant activity in CF1 albino mouse assessed as inhibition of maximal electroshock-induced seizures at 300 mg/kg, ip after 0.5 hrs; assay type: functional, organism-based; set-up: dose 300 mg/kg; in short: as §2
[33] = tested on: Mus musculus; assay: Teratogenic effect in SWV mouse assessed as fetuses with neural tube deffects at 729 mg/kg, ip administered on morning of day 8 of gestation; assay type: toxicity, organism-based; set-up: dose 729 mg/kg, route intraperitoneal; conditions: in vivo; in short: as §1
[34] = tested on: Mus musculus; assay: Teratogenic effect in SWV mouse assessed as resorptions at 294 mg/kg, ip administered on morning of day 8 of gestation; assay type: toxicity, organism-based; set-up: dose 294 mg/kg, route intraperitoneal; conditions: in vivo; in short: as §4
[35] = tested on: Rattus norvegicus; assay: Anticonvulsant activity in Sprague-Dawley rat assessed as inhibition of maximal electroshock-induced seizures at 30 mg/kg, po after 1 hr
[36] = tested on: Mus musculus; assay: Neurotoxicity in CF1 albino mouse assessed as motor impairment at 300 mg/kg, ip after 0.5 hrs; assay type: toxicity, organism-based; set-up: dose 300 mg/kg, route intraperitoneal; conditions: in vivo

CCC(CC)C(=O)Nc1ccc(S(N)(=O)=O)cc1
Activity [1]: Non-toxic | Activity [2]: 0.8% | Activity [3]: Active | ED50 [4]: 9.9 mg/kg | Activity [5]: Active | Activity [6]: inactive | Ratio TD50/ED50 [7]: >50.5 | Activity [8]: 4.5% | Activity [9]: 84.2% | Activity [10]: Non-toxic | Activity [11]: Active | Activity [12]: Active | Activity [13]: inactive | Activity [14]: inactive | Activity [15]: Non-toxic | Activity [16]: 53.2% | Activity [17]: inactive | Activity [18]: 93.3% | Activity [19]: 47.9% | Activity [20]: 46.8% | Activity [21]: Non-toxic | Activity [22]: 52.1% | Activity [23]: 25.9% | Activity [24]: inactive | Activity [25]: Active | Activity [26]: 7.7% | Activity [27]: Non-toxic | Activity [28]: Active | Activity [29]: inactive | Activity [30]: Active | Activity [31]: Non-toxic | Activity [32]: Active | Activity [33]: 20.3% | Activity [34]: 15.8% | Activity [35]: Active | Activity [36]: Non-toxic
